# In the library only some 3.6% were active in any assay of this set; here they are far more common.
# CSC inhib = cancer stem cell viability inhibitors, primary screen, luminescence | inhibition, % at 7.5 µM | 300,000 tested, 1.1% active | cancer stem cell-like cells viability | AID 2717, 2010; in the data active = inhibition above about 75%; inconclusive = no clear call, values can overlap the other calls; tested in HMLE shEcad cells
# T cruzi repl = inhibitors of intracellular T. cruzi growth, primary screen, luminescence, NIH3T3 host cells; inhibition, % (concentration not given with the values); T. cruzi beta-gal in NIH3T3, 90 h; 300,000 tested, 1.4% active; AID 1885, 2009;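 active = mean inhibition across valid replicates above about 55%, limit read from the data; inconclusive = mean below that limit but half or more replicates reach it; inactive = mean below it, under half of replicates reach it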;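 note: signal also drops with host cell toxicity which is not excluded here; 0% = plate median of DMSO wells and 100% = zero luminescence signal; higher percent means less beta-gal luminescence so fewer parasites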
#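 Test system: β-gal T. cruzi (Tulahuen C4) inside NIH/3T3 cells / Quantity: 5,000 cells/well / Measured by: luminescence from GalScreen with 0.05% NP40, read after 60 min / Medium: DMEM plus 2% FBS / Measure: parasite load inhibition, % / Reagent: Tulahuen C4 trypomastigotes, 5000/well / Schedule: co-culture of at least 90 h after 3 h attachment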
# HIF activator = HIF pathway transcriptional activators, primary screen, cell-based, U2OS HRE-luciferase, luminescence | U2OS HRE-luciferase reporter; normalized: DMSO 0%, desferrioxamine 100% | AID 1910, 2009 | activation, % at 7.5 µM (by protocol) | 300,000 tested, 0.32% active;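 active = mean activation of at least 10% of the iron chelator positive control signal, with at least half of replicates also reaching 10%; inconclusive = mean and replicate majority disagree about reaching 10%; inactive = mean and most replicates under 10%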
# Beta apoptosis = inhibitors of cytokine-induced beta cell apoptosis, primary screen, luminescence. 300,000 tested, 0.8% active. INS-1E cytokine-induced death, ATP luminescence, 48 h; percent of positive-control rescue, neutral wells zero. protection from apoptosis, % (no concentration beside the values). AID 435005, 2010;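 active = Every replicate reaches about 75%, or at least half do and their mean reaches it too, limit read from the data; inconclusive = At least half of replicates reach the limit but their mean does not; inactive = Under half of replicates reach the limit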;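 note: 0% = cytokine-treated negative control wells and 100% = positive control rescue; higher means more ATP so stronger rescue from cytokine killing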
# SKKanGAS inh = S. pyogenes SKKanGAS growth inhibitors in kanamycin, primary screen, streptokinase expression inhibitor project, SKKanGAS strain, BacTiter-Glo luminescence | 6 h | AID 1662, 2009 | inhibition, % at 7.5 µM | 300,000 tested, 1.3% active;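 active = mean replicate score, as percent of positive control median, at least 50; inconclusive = mean below 50 but one replicate at or above 50; inactive = mean and every replicate below 50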;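 note: strain carries kanamycin resistance gene driven by streptokinase promoter and grows in 40 µg/ml kanamycin; loss of luminescence reflects streptokinase promoter inhibition or plain growth inhibition; 0% = median of DMSO wells and 100% = positive control at its reference dose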
# PfHsp90 yeast 2 = growth inhibition of PfHsp90-expressing yeast, primary screen, antimalarial PfHsp90 inhibitor project, S. cerevisiae, BacTiter-Glo luminescence, single point, set 2. 310,000 tested, 0.32% active. inhibition, % at 9.4 µM. BacTiter-Glo ATP, 48 h; yeast lacking PDR1 and PDR3 efflux regulators;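 active = every replicate shows inhibition above about 80%, whatever the replicate mean, limit read from the data; inconclusive = mean inhibition reaches the set limit but some replicate falls short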;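 note: 0% = DMSO neutral controls and 100% = 20 µM radicicol positive controls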
# The depositor's hits bear a star; ? = inconclusive; . = not tested or not shown.
SMILES,CSC inhib,T cruzi repl,HIF activator,Beta apoptosis,SKKanGAS inh,PfHsp90 yeast 2
O=C(N/N=C/c1c(O)ccc2ccccc12)c1ccc(Br)o1,156*,41,59*,102*,106*,22
CN(/N=C/c1cc(Br)cc(Br)c1O)c1cccc(C(F)(F)F)n1,103*,23,-1,?,70*,-28
Cc1occc1C(=O)N/N=C/c1c(O)ccc2ccccc12,57,25,91*,76*,94*,30
Cc1cc(NCCN2CCOCC2)c2ccc3ccccc3c2n1,-1,65*,1,27,-15,12
CC(C)c1ccc(NC2CCCN(C(=O)CCn3cnnn3)C2)cc1 (stereo not drawn),13,10,0,-1,-2,5
COc1ccc(/C=C(\C#N)c2nc3ccccc3[nH]2)cc1O,.,-1,13*,.,-2,-4
O=C(CSc1nnc(-c2ccc(F)cc2)o1)N1CCCC1,.,-15,2,-1,0,29
COc1ccccc1NS(=O)(=O)c1cc(NC(=O)Nc2ccc(Cl)cc2Cl)ccc1N1CCCCC1,38,59*,0,40,-2,22
CN(C)CCCN(C(=O)c1cc2ccccc2oc1=O)c1nc2c(F)cccc2s1,.,56*,0,-9,0,-66
CC(C)c1ccc2oc(-c3cc(N)ccc3O)nc2c1,15,60*,0,14,-3,-107
COc1ccc(C2C(C)C(=O)C(C)C(c3ccc(OC)cc3)N2N=O)cc1 (stereo not drawn),.,.,.,.,.,8
O=C(NC(=Nc1nc2ccccc2o1)NC(=O)c1ccccc1)c1ccccc1,-7,-2,0,-4,3,1
Cc1cc2ccccc2n1CCNC(=O)COc1ccccc1,5,58*,0,4,11,-8
COc1ccc(C(=O)N/N=C(\C)Cn2cnc([N+](=O)[O-])n2)cc1,9,56*,1,11,-4,21
Cc1ccc(C)c(-n2c(-c3ccc(Br)cc3)csc2=NC(=O)c2ccccc2F)c1,3,64*,-7,12,-15,-3
O=C(Cc1ccccc1F)Nc1ccc(S(=O)(=O)Nc2ncccn2)cc1,-4,0,1,0,7,-13
CC(C)(C)C(=O)NC(=S)NNC(=O)c1ccc(-c2ccccc2)cc1,91*,43,1,76*,91*,104*
COC(=O)c1c(NC(NC(=O)C(C)(C)C)C(Cl)(Cl)Cl)sc2c1CCC2 (stereo not drawn),43,39,-1,11,59*,-8
Cc1cc(OCC(=O)NNC(=S)NC(=O)c2cccs2)ccc1Cl,3,.,.,4,.,-28
Cc1ccc(CCN=c2c([N+](=O)[O-])nn(-c3ccccc3)n2O)cc1,20,70*,0,11,10,-47
CC1=NN(c2nc(-c3ccc(C)cc3)cs2)C(=O)C1N=Nc1ccc2ccccc2c1 (stereo not drawn),-2,-13,0,-6,10,-3
CC(/C=N/NC(=O)c1cc(-c2ccc(C)s2)[nH]n1)=C\c1ccccc1,87*,-45,3,20,-2,21
C/C(=N\NC(=O)c1cccc2ccccc12)c1cccnc1,.,-1,0,.,-7,5
O=[N+]([O-])c1cccc(-c2ccc(/C=N/NC(=S)Nc3ccccc3)o2)c1,26,56*,1,10,14,-36
COc1cc(OC)c2nc(C)c3c(c2c1)N(c1ccc(O)cc1)CC3,20,83*,16*,46,4,14
SMILES,CSC inhib,T cruzi repl,HIF activator,Beta apoptosis,SKKanGAS inh,PfHsp90 yeast 2
Fc1ccc(-c2ccc3c(c2)C2CC3CCN2)cc1 (stereo not drawn),.,.,.,.,.,-10
Cc1cccc(NC(=O)C(CCC(N)=O)NC(=O)OCc2ccccc2)c1 (stereo not drawn),-7,-2,-1,-4,-3,-21
N#Cc1nc(COc2ccc(Br)cc2)oc1N1CCN(Cc2ccccc2)CC1,.,.,.,.,.,-7
COc1cc(CC2C(=O)OCC2C(=O)c2ccc3c(c2)OCO3)cc(OC)c1OC (stereo not drawn),.,.,.,.,.,-12
COc1ccc(-c2nc(CN3CCN(Cc4cccc(F)c4)CC3)c(C)o2)cc1,-7,50,0,1,-8,8
Cc1csc(NC(=O)COCC(=O)O)c1-c1nc2ccccc2s1,0,5,0,-4,50*,33
CC(C)(C)c1ccc(OCC(=O)NNC(=S)NC(=O)c2ccccc2[N+](=O)[O-])c(Br)c1,27,-7,0,-3,100*,-16
COc1ccccc1NS(=O)(=O)c1ccc(O)c(C(=O)OCC(=O)N2c3ccccc3CC2C)c1 (stereo not drawn),9,8,0,-6,-5,-17
C/C(N)=C(/C#N)C(=O)CSc1cc(C)c2cc(C)cc(C)c2n1,22,62*,0,-4,4,.
CCNc1nc(Oc2c(Cl)cccc2Cl)cc(C(F)(F)F)n1,?,-4,-1,4,53*,-156
O=C(Nc1ncc(Cc2cccc([N+](=O)[O-])c2)s1)c1ccco1,97*,11,1,1,4,-8
COc1cc(N=c2c([N+](=O)[O-])nn(-c3ccc4c(c3)OCCO4)n2O)cc(OC)c1,-7,46,1,6,73*,8
COc1ccc(C(c2nnnn2Cc2ccccc2)N2CCN(c3nc4ccccc4s3)CC2)cc1 (stereo not drawn),-1,64*,-1,2,15,-19
Cc1ccccc1S(=O)(=O)N1C[C@H]2CON(C)[C@H]2C[C@H]1c1cccc(-c2ccc(C#N)cc2)c1,.,.,.,.,.,4
O=C1CN(C(=O)Cn2ncc(Cl)c(Cl)c2=O)c2ccccc2N1,.,75*,-5,.,3,-25
O=C(CSc1nnc(-c2ccncc2)o1)NC1C2CC3CC(C2)CC1C3 (stereo not drawn),-13,46,.,-2,-5,-22

# Assay outcomes (PubChem BioAssay)
